# Screens from PubChem.
# Only some compounds are listed: those with a hit (about 2.9% of all), similar ones and a draw of the others.
# 5HT1E antag = blocks the human 5-HT1E serotonin receptor; P28566; CHO 5-HT1E Ga15 NFAT-bla reporter, FRET, antagonist; inhibition, % at 6 µM; 65,000 compounds, 0.99% hits; AID 571;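 active = inhibition above a set limit, the mean inhibition across every tested compound plus 3 SD, cut at about 29% in these data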;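 also: signal is the 460 over 535 nm emission ratio of beta-lactamase substrate; 0% = agonist plus DMSO wells and 100% = wells without agonist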
# Target sequence (P28566 whole entry, looked up): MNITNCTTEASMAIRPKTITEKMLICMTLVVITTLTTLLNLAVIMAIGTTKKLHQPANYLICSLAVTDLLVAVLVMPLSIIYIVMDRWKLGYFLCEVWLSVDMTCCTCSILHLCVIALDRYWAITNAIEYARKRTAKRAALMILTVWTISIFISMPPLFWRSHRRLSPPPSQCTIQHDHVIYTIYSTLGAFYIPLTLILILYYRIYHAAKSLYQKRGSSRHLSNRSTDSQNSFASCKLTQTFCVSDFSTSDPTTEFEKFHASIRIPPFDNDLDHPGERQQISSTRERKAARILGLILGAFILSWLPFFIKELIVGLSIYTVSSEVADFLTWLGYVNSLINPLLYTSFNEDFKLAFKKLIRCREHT
# 5HT1E ag = 5-HT1E (human) receptor agonism; 65,000 compounds, 0.69% hits; activation, % at 6 µM; P28566; CHO 5-HT1E Ga15 NFAT-bla reporter, FRET; 0% DMSO wells, 100% control agonist wells;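 active = activation above a set limit, the screen-wide mean activation plus 3 SD, cut at about 8.5% in these data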;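 also: 100% = positive control agonist at 1 µM giving full maximal response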
# 5-HT1A blocker = 5-HT1a (human) receptor antagonism. inhibition, % at 10 µM. P08908. AID 612. 62,000 compounds, 0.68% hits. CHO 5-HT1a Ga15 NFAT-bla reporter, antagonist mode;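 active = inhibition above the mean of all tested compounds plus 3 SD, cut at about 43% in these data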;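 also: receptor stimulated by 5-CT agonist at 100 nM near EC80; beta-lactamase reporter measured by ratiometric fluorescence of a cleavable substrate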
# HTR1A agonist = agonists of human 5-HT1a serotonin receptor. P08908. CHO 5-HT1a Ga15 NFAT-bla reporter, FRET ratio; 0% basal, 100% maximal reference agonist. activation, % at 10 µM. 65,000 compounds, 0.56% hits;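 active = activation above the screen-wide mean activation plus 3 SD, cut at about 19% in these data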;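 also: 0% = DMSO wells and 100% = 5-CT at EC100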
# HEK293 NFkB inh = lowers PMA/ionomycin-induced NF-kB signal in HEK293 cells; AID 465; inhibition, % at 3 µM; HEK-293 NF-kB luciferase reporter, luminescence; 62,000 compounds, 0.21% hits;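 active = inhibition above the mean of all tested compounds plus 3 SD, cut at about 40% in these data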;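 also: 0% = stimulated DMSO wells and 100% = 10 µM reference inhibitor 5653914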
#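 Signal: luciferase luminescence; Material: HEK-293 cells with stable firefly luciferase reporter driven by four HIV NF-kB elements; Probe or stimulus: PMA with ionomycin; Replication: tested once; Times: 1 h compound pretreatment, then 16 h stimulation at 37 °C, 5% CO2; Benchmarks: DMSO and 10 µM reference inhibitor; Evaluation: per-plate % inhibition versus controls.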
# SK-BR-3 tox 24h = SK-BR-3 proliferation inhibitors; SK-BR-3 viability, CellTiter-Glo ATP luminescence, 24 h; stronger effect = lower value; viability, % at 10 µM; 41,000 compounds, 0.47% hits; AID 847;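 active = viability at or below the median of all test compounds minus 3 SD, in both replicates if run twice, cut at about 45% in these data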;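 also: 100% = median untreated cell wells and 0% = median positive control drug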
# Active calls of the source: *; nt = no result given.
SMILES,5HT1E antag,5HT1E ag,5-HT1A blocker,HTR1A agonist,HEK293 NFkB inh,SK-BR-3 tox 24h
C=CCOc1cccc(C2C(C(=O)c3ccco3)=C(O)C(=O)N2CCN(CC)CC)c1 (stereo not drawn),-5.7,0.5,0.4,20.4*,4.9,110.6
COc1cccc(NC(=O)N(Cc2cc3cc(C)cc(C)c3[nH]c2=O)CC2COCCO2)c1 (stereo not drawn),1.9,-0.2,-3.4,-0.8,-6.2,83.4
COc1ccc(N2CCn3c2nc2c3c(=O)n(CCCc3ccccc3)c(=O)n2C)cc1,-1.5,1.0,3.3,-0.4,6.0,87.3
CN(CC(=O)N1CC=C(c2ccccc2)CC1)S(=O)(=O)c1cnc[nH]1,5.8,0.5,1.6,-4.6,5.3,nt
O=C(NCc1nnc(SCC(=O)N2CCC(Cc3ccccc3)CC2)o1)c1ccccc1F,4.3,0.1,-4.6,3.6,1.4,nt
COc1cc2nc(N3CCN(C(=O)c4ccco4)CC3)nc(N)c2cc1OC,-9.9,-1.1,nt,nt,nt,43.9*
CCOC(=O)CSc1n[nH]c(-c2ccco2)n1,12.7,-0.3,9.0,-2.6,0.2,nt
COc1ccc2[nH]c3c(c2c1)CN(C)CC3,28.7*,1.3,6.8,102.3*,14.0,nt
CSC1=C(C#N)C(c2ccc(Cl)cc2)C2=C(CC(C)(C)CC2=O)N1 (stereo not drawn),-15.3,0.9,7.4,-2.9,4.7,nt
O=C(NC1CCCCC1)C(c1ccco1)N(Cc1ccco1)C(=O)c1ccco1 (stereo not drawn),-4.7,-0.7,48.7*,1.4,-3.8,61.9
CCCn1c(SCC(=O)NC)nnc1C(C)C,-4.4,0.5,0.4,1.7,-10.6,87.6
N#Cc1nc(COc2ccccc2)oc1N1CCC(Cc2ccccc2)CC1,2.2,-0.8,48.7*,-3.5,2.1,108.8
c1ccc(CN2CCN(c3ncnc4c3[nH]c3ccccc34)CC2)cc1,35.4*,0.7,nt,1.2,nt,72.8
O=C(c1ccccc1)c1ccc(C(=O)N2CCN(c3ccc(F)cc3)CC2)o1,-7.1,-1.2,-4.8,-0.8,2.4,nt
O=C(Oc1ccc2ccccc2c1)c1ccco1,-7.7,0.8,-11.2,-2.1,9.1,nt
CCOC(=O)C1CCN(C(=O)C2CCN(S(=O)(=O)c3cccc4cccnc34)CC2)CC1,6.5,0.2,13.2,0.5,6.6,nt
COc1ccc(N2C(=O)CCC(C(=O)Nc3cccc(C)n3)C2c2ccc(OC)c(OC)c2)cc1 (stereo not drawn),11.9,-1.9,-0.3,28.9*,8.6,104.9
COc1cc(NC(=O)c2ncn[nH]2)cc(OC)c1OC,-5.1,-1.5,-18.6,-4.0,4.2,83.9
Cc1cccc(-n2cnc3cc(C(=O)N4CCCCC4)ccc32)c1,-4.7,-0.3,-7.2,44.8*,2.7,nt
Clc1cccc(-c2nnc(-c3ccccc3)o2)c1,13.3,-0.9,24.9,-3.2,-43.8,18.3*
Cc1ccc(OCc2nc(C#N)c(N3CCN(Cc4ccccc4)CC3)o2)cc1,9.2,-0.6,49.9*,-2.5,16.5,109.8
COC(=O)C1=CNC=C(C(=O)OC)C1c1ccc(C(=O)OC)cc1,5.2,2.2,5.6,1.8,13.5,91.8
CCOC(=O)c1oc2ccccc2c1NC(=O)COc1cccc(OC)c1,-1.9,-0.1,5.0,2.0,5.5,nt
CC(=O)Nc1ccc2nc(-c3cccnc3)[nH]c2c1,-5.0,16.6*,-5.9,-2.3,3.6,nt
Cc1csc2nc(CNC(=O)c3ccco3)cn12,6.6,11.1*,-2.8,-3.3,-2.1,nt
SMILES,5HT1E antag,5HT1E ag,5-HT1A blocker,HTR1A agonist,HEK293 NFkB inh,SK-BR-3 tox 24h
O=C(Nc1ccccc1N1CCOCC1)c1ccc(Br)o1,10.8,0.1,-2.7,0.0,3.2,95.7
COc1cccc(-n2c(SCC(=O)Nc3cc(C)on3)nc3c([nH]c4ccccc43)c2=O)c1,32.3*,0.3,28.4,-0.5,5.8,nt
O=C(Cc1cccs1)N(Cc1ccco1)C1(C(=O)NC2CCCC2)CCCCC1,1.3,-0.3,62.7*,-3.0,11.7,85.9
CN1CCN(c2ccccc2NC(=O)c2ccc(Br)o2)CC1,8.2,13.4*,16.5,1.7,6.6,83.0
O=C(NCCNC(=O)C(c1ccccc1)c1ccccc1)c1ccco1,-0.8,-1.2,-2.2,-1.2,12.5,nt
CCOC(=O)c1c(C)[nH]c(C(C)=O)c1C,5.3,0.1,-11.3,-0.6,21.2,nt
N#Cc1nc(COc2ccc(F)cc2)oc1N1CCCC1,0.5,1.5,-4.4,3.1,14.3,nt
CS(=O)(=O)c1nc(-c2ccco2)cc(C(F)(F)F)n1,99.5*,-1.3,103.1*,-5.3,14.0,30.8*
Cc1cc(NC(=O)CSc2nc(-c3ccco3)cc(C(F)(F)F)n2)no1,67.7*,-1.8,59.1*,-1.1,26.4,107.1
O=C(C1CC1)N1CCN(c2nc3ccccc3s2)CC1,-7.2,-0.2,-14.5,-1.6,-10.8,94.1
COc1ccc2c(c1)nc(N)n2Cc1ccccc1,-2.6,-0.4,nt,-0.2,nt,75.8
CCOc1cc(S(=O)(=O)NC2CCCC2)ccc1Cl,-2.8,15.1*,-9.8,0.1,12.7,84.4
Cc1ccc(NC(=O)CN(C)S(=O)(=O)c2cccc3nsnc23)cc1Cl,0.5,0.3,1.4,-2.5,2.1,74.7
CCN(CC)c1ccc2c(c1)OC(N)=C(C#N)C2c1cccnc1 (stereo not drawn),76.7*,-1.4,32.3,-2.8,52.7*,93.2
CCC(C)(C(=O)NC1CCCC1)N(Cc1ccco1)C(=O)c1ccc2c(c1)OCO2 (stereo not drawn),-20.1,-0.2,49.0*,-1.9,16.7,nt
Cc1cccc(NC(=O)C2CCCN(C(=O)Nc3ccccc3)C2)c1C (stereo not drawn),5.5,87.7*,-0.1,-0.5,4.8,108.7
c1ccc(Cn2nnnc2C(c2cccs2)N2CCCCCC2)cc1 (stereo not drawn),7.1,-0.9,19.2,-1.0,8.2,87.1
COc1ccc(CCNc2c(C)c(C)nc3ncnn23)cc1,11.8,0.5,10.8,-1.9,46.3*,87.1
Cc1noc(C)c1CSc1nc2[nH]ncc2c(=O)n1-c1ccccc1,51.8*,-0.1,37.0,-0.9,32.3,85.4
CC1CC(C)(C)Nc2ccc(OC(=O)c3ccco3)cc21 (stereo not drawn),40.1*,1.3,50.7*,-4.4,57.9*,19.8*
COc1ccc(C2C=C(c3cccs3)Nc3nc(CCCO)nn32)cc1 (stereo not drawn),37.3*,-1.4,28.3,-5.2,13.4,92.0
COC(=O)c1[nH]c2ccc(C)cc2c1NS(=O)(=O)c1ccc(F)cc1,12.6,-0.8,20.4,-3.4,15.9,37.9*
CCn1c(NC(=O)c2cccs2)c(-c2cccs2)c(=O)c2ccccc21,2.5,-0.6,0.4,-1.8,20.2,63.1
COc1ccc2c(c1)C(C)=CC(C)(C)N2C(=O)CSc1nnc(-c2ccc(C)cc2)o1,7.7,8.0,35.7,-1.0,10.2,nt
